Measurements reported in ChEMBL document CHEMBL1148636, “Novel analogues of degarelix incorporating hydroxy-, methoxy-, and pegylated-urea moieties at positions 3, 5, 6 and the N-terminus. Part III” (J Med Chem, 2006).
In brackets after ≈: the same amount, converted by molar mass. Activity calls are given as the source filed them. The calls are words filed in the database; no cut-off is given here. Numbered stars: 1 amine (or outer) side, 2 acyl side, 3 side chain; on linkers, the order of the positions; unused ones are H or OH. Square brackets hold non-standard residues; d marks the D form. Side chains are listed from the residue outwards. Peptide text beside a SMILES is read from it. * marks the point of attachment. dPhe(4-NHCONH2) = NC(=O)Nc1ccc(C[C@@H](N)C(=O)O)cc1; Dihydroorotyl(S) = O=C1C[C@@H](C(=O)*)NC(=O)N1; dPhe(4-NH2) = Nc1ccc(C[C@@H](N)C(=O)O)cc1; dPhe(4-Cl) = N[C@H](Cc1ccc(Cl)cc1)C(=O)O; Phe(4-NH2) = Nc1ccc(C[C@H](N)C(=O)O)cc1; d2Nal = N[C@H](Cc1ccc2ccccc2c1)C(=O)O; Lys(iPr) = CC(C)NCCCC[C@H](N)C(=O)O; NHCH2CH2OCH2CH2OEt = CCOCCOCCN*; d3Pal = N[C@H](Cc1cccnc1)C(=O)O; Methoxycarbamoyl = CONC(=O)*; PEG3 = NCCOCCOCCOCCC(=O)O; CO = O=C([*:1])[*:2]; Butyryl = CCCC(=O)*

Assays:
[1] = molecular target: T1, Gonadotropin-releasing hormone receptor (Homo sapiens, UniProt P30968); assay: Antagonist activity at human GnRH receptor expressed in HEK293 cells as inhibition of GnRH-induced LH secretion by reporter gene assay; type: functional, cell-based
T1 sequence (P30968 whole entry): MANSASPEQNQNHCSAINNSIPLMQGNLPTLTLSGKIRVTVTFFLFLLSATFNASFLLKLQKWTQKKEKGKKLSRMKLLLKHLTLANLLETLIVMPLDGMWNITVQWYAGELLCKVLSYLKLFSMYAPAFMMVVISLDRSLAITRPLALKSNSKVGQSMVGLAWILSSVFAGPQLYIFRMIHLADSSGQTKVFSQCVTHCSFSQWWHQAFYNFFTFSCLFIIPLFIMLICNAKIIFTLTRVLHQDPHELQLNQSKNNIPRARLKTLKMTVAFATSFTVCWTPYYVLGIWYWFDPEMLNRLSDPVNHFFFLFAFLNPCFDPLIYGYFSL
Summary of the method: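 HEK293 cells stably expressing cloned human GnRH receptor plus luciferase reporter under LH alpha subunit promoter; plated 5 × 10^4 cells/well, overnight 37 °C. Compounds in 1% DMSO, 11 half-log concentrations in duplicate, 10 min preincubation, then GnRH 1 nM final, ≥5 h at 37 °C; luminescence read. Percent of control fitted to IC50; geometric mean of ≥2 independent experiments.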

Rattus norvegicus [2] = assay: Antiovulatory activity in rat at 2 ug, sc; type: functional, organism-based
Summary of the method: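 Cycling rats (250-300 g) given peptide 2 μg in 200 μL saline or 5% DMSO in saline sc at noon on proestrus; scored as number of rats ovulating over total treated (8 per group).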

[3] = test system: Mast cell (Rattus norvegicus); assay: Histamine release in mast cells by ELISA
Rattus norvegicus [4] = assay: Inhibition of GnRH-induced LH secretion in Sprague-Dawley rat at 50 ug, sc for 120 hrs; type: functional
Summary of the method: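 Male rats castrated ten days earlier (≥5 per group) injected sc with 50 μg peptide in 50 μL 5% mannitol (0.6% DMSO in the stock); vehicle controls run alongside. Tail-tip blood taken pre-dose and at 3, 72, 96, 120, 144, 168 and sometimes 192 h; plasma LH by RIA, all samples of one experiment in the same assay; >80% inhibition scored.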

Row | SMILES | IC50 [1] [nM] | EC50 [3] [µg/mL] | Activity (Rattus norvegicus [2]) | Inhibition (Rattus norvegicus [4]) [%]
1 | CC(=O)N[C@H](Cc1ccc2ccccc2c1)C(=O)N[C@H](Cc1ccc(Cl)cc1)C(=O)N[C@H](Cc1cccnc1)C(=O)N[C@@H](CO)C(=O)N[C@@H](Cc1ccc(NC(=O)[C@@H]2CC(=O)NC(=O)N2)cc1)C(=O)N[C@H](Cc1ccc(NC(N)=O)cc1)C(=O)N[C@@H](CC(C)C)C(=O)N[C@@H](CCCCNC(C)C)C(=O)N1CCC[C@H]1C(=O)N[C@H](C)C(N)=O [DEGARELIX] (Ac-[d2Nal][dPhe(4-Cl)][d3Pal]S[Phe(4-NH2)](Dihydroorotyl(S))[dPhe(4-NHCONH2)]L[Lys(iPr)]P[dA]-NH2) | – | > 1000 | Active | >80
2 | CCCCCCCC(=O)N[C@H](Cc1ccc2ccccc2c1)C(=O)N[C@H](Cc1ccc(Cl)cc1)C(=O)N[C@H](Cc1cccnc1)C(=O)N[C@@H](CO)C(=O)N[C@@H](Cc1ccc(NC(=O)NOC)cc1)C(=O)N[C@H](Cc1ccc(NC(=O)NOC)cc1)C(=O)N[C@@H](CC(C)C)C(=O)N[C@@H](CCCCNC(C)C)C(=O)N1CCC[C@H]1C(=O)N[C@H](C)C(N)=O | 4.99 | – | – | –
3 | CCOCCOCCNC(=O)Nc1ccc(C[C@H](NC(=O)[C@H](CO)NC(=O)[C@@H](Cc2cccnc2)NC(=O)[C@@H](Cc2ccc(Cl)cc2)NC(=O)[C@@H](Cc2ccc3ccccc3c2)NC(=O)NCCOCCOCC)C(=O)N[C@H](Cc2ccc(NC(=O)NCCOCCOCC)cc2)C(=O)N[C@@H](CC(C)C)C(=O)N[C@@H](CCCCNC(C)C)C(=O)N2CCC[C@H]2C(=O)N[C@H](C)C(N)=O)cc1 | 2.55 | – | – | –
4 | CCOCCOCCNC(=O)Nc1ccc(C[C@H](NC(=O)[C@H](CO)NC(=O)[C@@H](Cc2cccnc2)NC(=O)[C@@H](Cc2ccc(Cl)cc2)NC(=O)[C@@H](Cc2ccc3ccccc3c2)NC(C)=O)C(=O)N[C@H](Cc2ccc(NC(N)=O)cc2)C(=O)N[C@@H](CC(C)C)C(=O)N[C@@H](CCCCNC(C)C)C(=O)N2CCC[C@H]2C(=O)N[C@H](C)C(N)=O)cc1 (Ac-[d2Nal][dPhe(4-Cl)][d3Pal]S[Phe(4-NH2)]([CO-NHCH2CH2OCH2CH2OEt])[dPhe(4-NHCONH2)]L[Lys(iPr)]P[dA]-NH2) | – | 910 (≈ 551 µM) | Active | –
5 | CONC(=O)Nc1ccc(C[C@H](NC(=O)[C@H](CO)NC(=O)[C@@H](CCC(N)=O)NC(=O)[C@@H](Cc2ccc(Cl)cc2)NC(=O)[C@@H](Cc2ccc3ccccc3c2)NC(C)=O)C(=O)N[C@H](Cc2ccc(NC(=O)NOC)cc2)C(=O)N[C@@H](CC(C)C)C(=O)N[C@@H](CCCCNC(C)C)C(=O)N2CCC[C@H]2C(=O)N[C@H](C)C(N)=O)cc1 | 2.98 | – | – | –
6 | CCCCCCCC(=O)N[C@H](Cc1ccc2ccccc2c1)C(=O)N[C@H](Cc1ccc(Cl)cc1)C(=O)N[C@H](Cc1cccnc1)C(=O)N[C@@H](CO)C(=O)N[C@@H](Cc1ccc(NC(=O)[C@@H]2CC(=O)NC(=O)N2)cc1)C(=O)N[C@H](Cc1ccc(NC(=O)NOC)cc1)C(=O)N[C@@H](CC(C)C)C(=O)N[C@@H](CCCCNC(C)C)C(=O)N1CCC[C@H]1C(=O)N[C@H](C)C(N)=O | 9.47 | – | – | –
7 | CCOCCOCCNC(=O)N[C@H](Cc1ccc2ccccc2c1)C(=O)N[C@H](Cc1ccc(Cl)cc1)C(=O)N[C@H](Cc1cccnc1)C(=O)N[C@@H](CO)C(=O)N[C@@H](Cc1ccc(NC(=O)NOC)cc1)C(=O)N[C@H](Cc1ccc(NC(N)=O)cc1)C(=O)N[C@@H](CC(C)C)C(=O)N[C@@H](CCCCNC(C)C)C(=O)N1CCC[C@H]1C(=O)N[C@H](C)C(N)=O | 2.98 | 50.6 (≈ 30.1 µM) | Active | –
8 | CONC(=O)NC[C@@H](NC(=O)[C@@H](Cc1ccc(Cl)cc1)NC(=O)[C@@H](Cc1ccc2ccccc2c1)NC(C)=O)C(=O)N[C@@H](CO)C(=O)N[C@@H](Cc1ccc(NC(=O)[C@@H]2CC(=O)NC(=O)N2)cc1)C(=O)N[C@H](Cc1ccc(NC(N)=O)cc1)C(=O)N[C@@H](CC(C)C)C(=O)N[C@@H](CCCCNC(C)C)C(=O)N1CCC[C@H]1C(=O)N[C@H](C)C(N)=O | 3.16 | – | – | –
9 | CC(=O)Nc1ccc(C[C@H](NC(=O)[C@H](CO)NC(=O)[C@@H](Cc2cccnc2)NC(=O)[C@@H](Cc2ccc(Cl)cc2)NC(=O)[C@@H](Cc2ccc3ccccc3c2)NC(C)=O)C(=O)N[C@H](Cc2ccc(NC(C)=O)cc2)C(=O)N[C@@H](CC(C)C)C(=O)N[C@@H](CCCCNC(C)C)C(=O)N2CCC[C@H]2C(=O)N[C@H](C)C(N)=O)cc1 [ACYLINE] | – | 461 (≈ 301 µM) | Active | –
10 | CCCC(=O)N[C@H](Cc1ccc2ccccc2c1)C(=O)N[C@H](Cc1ccc(Cl)cc1)C(=O)N[C@H](Cc1cccnc1)C(=O)N[C@@H](CO)C(=O)N[C@@H](Cc1ccc(NC(=O)[C@@H]2CC(=O)NC(=O)N2)cc1)C(=O)N[C@H](Cc1ccc(NC(=O)NOC)cc1)C(=O)N[C@@H](CC(C)C)C(=O)N[C@@H](CCCCNC(C)C)C(=O)N1CCC[C@H]1C(=O)N[C@H](C)C(N)=O | 2.13 | – | – | –

The next lines start with results.

Row | IC50 [1] [nM] | EC50 [3] [µg/mL] | SMILES | Activity (Rattus norvegicus [2]) | Inhibition (Rattus norvegicus [4]) [%]
11 | 1.12 | > 1000 | CCOCCOCCNC(=O)Nc1ccc(C[C@H](NC(=O)[C@H](CO)NC(=O)[C@@H](Cc2cccnc2)NC(=O)[C@@H](Cc2ccc(Cl)cc2)NC(=O)[C@@H](Cc2ccc3ccccc3c2)NC(=O)NCCOCCOCC)C(=O)N[C@H](Cc2ccc(NC(N)=O)cc2)C(=O)N[C@@H](CC(C)C)C(=O)N[C@@H](CCCCNC(C)C)C(=O)N2CCC[C@H]2C(=O)N[C@H](C)C(N)=O)cc1 | Active | –
12 | 0.86 | 118 (≈ 75.9 µM) | CC(=O)N[C@H](Cc1ccc2ccccc2c1)C(=O)N[C@H](Cc1ccc(Cl)cc1)C(=O)N[C@H](Cc1cccnc1)C(=O)N[C@@H](CO)C(=O)N[C@@H](Cc1ccc(NC(=O)NO)cc1)C(=O)N[C@H](Cc1ccc(NC(N)=O)cc1)C(=O)N[C@@H](CC(C)C)C(=O)N[C@@H](CCCCNC(C)C)C(=O)N1CCC[C@H]1C(=O)N[C@H](C)C(N)=O | – | –
13 | 2.04 | – | CCOCCOCCNC(=O)Nc1ccc(C[C@H](NC(=O)[C@H](CO)NC(=O)[C@@H](Cc2cccnc2)NC(=O)[C@@H](Cc2ccc(Cl)cc2)NC(=O)[C@@H](Cc2ccc3ccccc3c2)NC(C)=O)C(=O)N[C@H](Cc2ccc(NC(=O)NCCOCCOCC)cc2)C(=O)N[C@@H](CC(C)C)C(=O)N[C@@H](CCCCNC(C)C)C(=O)N2CCC[C@H]2C(=O)N[C@H](C)C(N)=O)cc1 | – | –
14 | 0.91 | 46 (≈ 28.8 µM) | CONC(=O)Nc1ccc(C[C@H](NC(=O)[C@H](CO)NC(=O)[C@@H](Cc2cccnc2)NC(=O)[C@@H](Cc2ccc(Cl)cc2)NC(=O)[C@@H](Cc2ccc3ccccc3c2)NC(C)=O)C(=O)N[C@H](Cc2ccc(NC(=O)NOC)cc2)C(=O)N[C@@H](CC(C)C)C(=O)N[C@@H](CCCCNC(C)C)C(=O)N2CCC[C@H]2C(=O)N[C@H](C)C(N)=O)cc1 | Active | –
15 | 1.53 | – | CONC(=O)Nc1ccc(C[C@H](NC(=O)[C@H](CO)NC(=O)[C@@H](Cc2cccnc2)NC(=O)[C@@H](Cc2ccc(Cl)cc2)NC(=O)[C@@H](Cc2ccc3ccccc3c2)NC(C)=O)C(=O)N[C@H](Cc2ccc(NC(=O)NOC)cc2)C(=O)N[C@@H](CC(C)C)C(=O)N[C@@H](CCCNC(=O)CNC(C)C)C(=O)N2CCC[C@H]2C(=O)N[C@H](C)C(N)=O)cc1 | – | –
16 | 1.06 | – | CONC(=O)NCCOCCOCCOCCC(=O)Nc1ccc(C[C@H](NC(=O)[C@H](CO)NC(=O)[C@@H](Cc2cccnc2)NC(=O)[C@@H](Cc2ccc(Cl)cc2)NC(=O)[C@@H](Cc2ccc3ccccc3c2)NC(C)=O)C(=O)N[C@H](Cc2ccc(NC(N)=O)cc2)C(=O)N[C@@H](CC(C)C)C(=O)N[C@@H](CCCCNC(C)C)C(=O)N2CCC[C@H]2C(=O)N[C@H](C)C(N)=O)cc1 (Ac-[d2Nal][dPhe(4-Cl)][d3Pal]S[Phe(4-NH2)]([PEG3-Methoxycarbamoyl])[dPhe(4-NHCONH2)]L[Lys(iPr)]P[dA]-NH2) | – | –
17 | 1.37 | – | CCCC(=O)N[C@H](Cc1ccc2ccccc2c1)C(=O)N[C@H](Cc1ccc(Cl)cc1)C(=O)N[C@H](Cc1cccnc1)C(=O)N[C@@H](CO)C(=O)N[C@@H](Cc1ccc(NC(=O)NOC)cc1)C(=O)N[C@H](Cc1ccc(NC(=O)NOC)cc1)C(=O)N[C@@H](CC(C)C)C(=O)N[C@@H](CCCCNC(C)C)C(=O)N1CCC[C@H]1C(=O)N[C@H](C)C(N)=O (Butyryl-[d2Nal][dPhe(4-Cl)][d3Pal]S[Phe(4-NH2)](Methoxycarbamoyl)[dPhe(4-NH2)](Methoxycarbamoyl)L[Lys(iPr)]P[dA]-NH2) | – | –
18 | 1.67 | – | CONC(=O)NCCOCCOCCOCCOCCOCCOCCC(=O)Nc1ccc(C[C@@H](NC(=O)[C@H](Cc2ccc(NC(=O)NOC)cc2)NC(=O)[C@H](CO)NC(=O)[C@@H](Cc2cccnc2)NC(=O)[C@@H](Cc2ccc(Cl)cc2)NC(=O)[C@@H](Cc2ccc3ccccc3c2)NC(C)=O)C(=O)N[C@@H](CC(C)C)C(=O)N[C@@H](CCCCNC(C)C)C(=O)N2CCC[C@H]2C(=O)N[C@H](C)C(N)=O)cc1 | – | –
19 | 0.7 | 43.1 (≈ 26.8 µM) | CONC(=O)Nc1ccc(C[C@@H](NC(=O)[C@H](Cc2ccc(NC(=O)NOC)cc2)N(C)C(=O)[C@H](CO)NC(=O)[C@@H](Cc2cccnc2)NC(=O)[C@@H](Cc2ccc(Cl)cc2)NC(=O)[C@@H](Cc2ccc3ccccc3c2)NC(C)=O)C(=O)N[C@@H](CC(C)C)C(=O)N[C@@H](CCCCNC(C)C)C(=O)N2CCC[C@H]2C(=O)N[C@H](C)C(N)=O)cc1 | Active | –
